Source: PubChem BioAssay
Compounds with a hit are over-represented: about 2.3% of the library has one in this group of screens.
HCV core dimer = blocks dimerization of HCV core protein. TR-FRET GST/Flag-core106 dimerization, 1536-well. inhibition, % at 5 µM. 300,000 tested, 0.33% active;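 active = inhibition above the mean of all tested compounds plus 3 SD, set per screening campaign, cut at about 45% in these data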
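Assay system: GST-tagged and Flag-tagged HCV core protein residues 1-106 / Times: compound-protein-antibody incubation 4 h at 22.5 °C / Signal: time-resolved FRET, ex 340 nm, em 617 and 671 nm / Evaluation: % inhibition based on acceptor/donor emission ratio / Benchmarks: wells lacking GST-core106 and wells with excess unlabelled core106 / Repeats: singlicate, one well per compound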
GPR7 antagonist = blocks human GPR7 receptor signaling. P48145. GPR7-expressing cells, fluorescence antagonist assay. inhibition, % at 4.4 µM. 290,000 tested, 1.1% active. AID 1861; in the data active = inhibition above about 16%, passing the limit was not always enough;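 also: cells stimulated with the agonist NPW; 0% = agonist with vehicle and 100% = vehicle without agonist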
Target sequence (P48145 whole entry, looked up): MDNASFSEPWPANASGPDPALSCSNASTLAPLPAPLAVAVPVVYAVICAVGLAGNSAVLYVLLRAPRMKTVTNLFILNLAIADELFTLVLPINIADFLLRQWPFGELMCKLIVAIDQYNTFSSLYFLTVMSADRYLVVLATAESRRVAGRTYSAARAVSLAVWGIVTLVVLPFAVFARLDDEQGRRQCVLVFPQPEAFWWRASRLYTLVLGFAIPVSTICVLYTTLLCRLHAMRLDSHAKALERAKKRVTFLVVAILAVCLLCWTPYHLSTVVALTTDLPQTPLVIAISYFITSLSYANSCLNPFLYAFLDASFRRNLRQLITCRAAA
EBNA-1 inhibitor = blocks EBNA-1 binding to DNA | EBNA-1 DNA binding, fluorescence polarization | inhibition, % at 14.8 µM | 300,000 tested, 0.34% active | AID 1950; in the data active = inhibition above about 28%
HCV NS3 hel inh = blocks Hepatitis C virus NS3 helicase unwinding; NS3 helicase DNA unwinding, Cy5 molecular beacon fluorescence; inhibition, % at 10.9 µM; 290,000 tested, 0.56% active; AID 1800;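 active = inhibition above the mean of all tested compounds plus 3 SD, set per campaign, cut at about 35% in these data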;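 also: 0% = DMSO wells and 100% = thioflavine S control wells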
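Measured by: Cy5 fluorescence, 0 and 60 min reads / Assay system: NS3 helicase fragment of HCV / Control set: low DMSO, high thioflavine S at 110 µM / Times: 1 h reaction at 25 °C, ATP-initiated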
ZTA DNA inh = counter-screen for EBNA-1 inhibitors: inhibitors of Epstein-Barr virus ZTA; ZTA-DNA binding, fluorescence polarization; inhibition, % at 11 µM; 320,000 tested, 0.15% active; AID 2234; in the data active = inhibition above about 33%
EBV gp42 block = inhibitors of Epstein-Barr virus glycoprotein 42; inhibition, % (tested at 21.74 µM); Fluorescence polarization binding assay, mP read-out; 220,000 tested, 0.42% active; Q1HVG2; in the data active = inhibition above about 50%
NS3 helicase cf = HCV NS3 helicase inhibition, confirmation assay | 1,600 tested, 31% active | inhibition, % at 10.9 µM | shares compounds with HCV NS3 hel inh | NS3 helicase DNA unwinding, Cy5 molecular beacon fluorescence;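 active = inhibition above the mean of all tested compounds plus 3 SD, cutoff set per campaign, cut at about 36% in these data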
FID counter trip = displaces DNA intercalator in HCV helicase counter-screen. shares compounds with HCV NS3 hel inh. DNA fluorescent intercalator displacement, fluorescence. 1,600 tested, 4% active. inhibition, % at 7.9 µM; in the data active = inhibition above about 37%;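 also: 0% = vehicle and 100% = reference compound; higher means more displacement of ethidium bromide from the DNA hairpin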
Starred values were filed as active, the others as inactive; . = no result given; + = active, no number.

SMILES	HCV core dimer	GPR7 antagonist	EBNA-1 inhibitor	HCV NS3 hel inh	ZTA DNA inh	EBV gp42 block	NS3 helicase cf	FID counter trip
COC(c1ccc(Cl)cc1)(c1ccc(Cl)cc1)C(Oc1nc(C)cc(C)n1)C(=O)O (centres undefined)	11	-3	12	37*	-4	.	36*	-4
CCC(=O)NC(=S)Nc1ccc(NC(=O)c2ccc(OC)cc2)cc1	0	-10	17	-1	11	3	.	.
Cc1ccc(S(=O)(=O)N(Cc2ccc(Cl)cc2)c2ccccc2C(=O)O)cc1	3	-11	3	36*	-1	.	41*	-24
CC1CCc2c(sc(NC(=O)CSc3nnc(-c4ccccc4)o3)c2C#N)C1 (centres undefined)	1	-7	-4	47*	8	-11	1	6
COc1ccccc1CCNC(=O)CSc1ccc(-c2cccs2)nn1	5	-6	7	45*	13	-1	-10	-14
COc1ccc(CCC(C)N2CCOCC2)cc1 (centres undefined)	-2	-16	4	-5	2	.	.	.
O=C(CN1CCC(C(=O)O)CC1)Nc1ccccc1Oc1ccccc1	-3	4	12	37*	21	-11	-13	-18
Cc1nnc2sc(-c3cccc(NC(=O)c4ccc(-c5cccc(Cl)c5)o4)c3)nn12	.	-8	.	-6	.	.	.	.
CCCCCC/C(C)=C1/SC(=S)NC1=O	6	-7	16	40*	10	-28	12	0
O=C(NS(=O)(=O)Nc1ccc(Br)cn1)c1c[nH]c2ccccc12	-4	-2	0	-3	-6	.	.	.
COc1ccc(N2C(=O)C(CC(=O)O)S/C2=N\N=C\c2cccs2)cc1 (centres undefined)	-4	5	-5	14	-3	.	.	.
CCc1ccc(C2CC(=O)N3CN(c4ccccc4)CSC3=C2C#N)cc1 (centres undefined)	12	4	-4	44*	13	-11	34	-13
C#CCN1C(=O)S/C(=C\c2cc3c(cc2OC)OCO3)C1=O	-4	-11	23	4	5	.	.	.
COc1ccccc1NC(=O)CN1C(=O)C2(OCCCO2)c2ccccc21	1	3	-9	5	6	2	.	.
COc1cccc(=O)c2c(C)n(CC(=O)c3ccccc3)c(C)c12	67*	6	3	58*	5	0	-14	-16
O=C1NC(c2ccccc2)=C(c2nc3ccccc3s2)C(c2ccccc2)N1 (centres undefined)	8	-7	1	39*	-5	4	-5	-13
CCC(=O)Nc1ccc(-c2cc3ccccc3oc2=O)cc1	-3	0	10	3	-23	-17	.	.
Cc1ccc(C=Nc2ccc(N(C)C)cc2)o1	-43	-5	+	39*	+	-18	-12	19
Cc1[nH]nc2c1C(c1ccsc1C)C(C#N)=C(N)O2 (centres undefined)	-12	1	-1	0	-6	-1	.	.
N#CC1=C(N)N(c2ncn[nH]2)C2=C(C(=O)CCC2)C1c1ccc(F)cc1 (centres undefined)	-3	7	-4	26	7	-3	.	.
Nc1c(S(=O)(=O)O)cc(NC(=O)c2ccccc2)c2c1C(=O)c1ccccc1C2=O	-14	-8	19	81*	16	.	66*	61*
O=C(CSc1nnc(-c2ccco2)n1Cc1ccccc1)c1ccc(F)cc1	4	-4	-8	39*	5	5	74*	-2
C=CCN1C(=O)/C(=C/c2ccc(-c3ccc(F)cc3)o2)SC1=S	22	-9	19	78*	16	.	-10	21
COc1cc(C(c2c(C(=O)O)[nH]c3ccccc23)c2c(C(=O)O)[nH]c3ccccc23)ccc1OCc1ccccc1	36	12	15	37*	21	.	17	25
CC1CCCC(C)N1C(=O)CSc1nnnn1-c1cccc2c1CCCC2 (centres undefined)	23	11	-11	-6	4	-10	.	.
